Data reported in ChEMBL document CHEMBL3526018, “Metabolites of PPI-2458, a selective, irreversible inhibitor of methionine aminopeptidase-2: structure determination and in vivo activity” (Drug Metab Dispos, 2013).
Activity calls are given as the source filed them. The calls are words filed in the database; no cut-off is given here.

Tests used:
[1] = tested on: Liver; test: Metabolic stability in rat liver S9 fraction assessed as retention time of glutathione conjugate at 5 mM by LC/MS analysis; format: ADME, subcellular; settings: s9, 5000 µM
[2] = tested on: Rattus norvegicus; test: Inhibition of MetAP2 level in Sprague-Dawley rat lung assessed as free enzyme level at 3 mg/kg, po by ELISA; format: functional, organism-based; parameters: dose 3 mg/kg
Method in brief: (§1)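 Male Sprague-Dawley rats (200-225 g, n=3 per group) were dosed once IV at 0.3 mg/kg or PO at 0.3 or 3.0 mg/kg, in 11% HPCD in water. Blood, liver, lung, thymus and pooled non-mesenteric lymph nodes were taken at ~24 h and lysed or homogenized with NP-40. Free MetAP2 was measured by ELISA and expressed as % of vehicle.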

[3] = tested on: Liver microsome; test: Metabolic stability in dog liver microsomes assessed as retention time of ((3R,4S,5S,6R)-4-((2R,3R)-3-((E)-4-hydroxy-3-methylbut-2-en-1-yl)-2-methyloxiran-2-yl)-5-methoxy-1-oxaspiro[2.5]octan-6-yl((R)-1-amino-3-methyl-1-oxobutan-2-yl)carbamate) at 5 mM by LC/MS analysis; format: ADME, Canis lupus familiaris; settings: 5000 µM
[4] = Metabolic stability in monkey liver microsomes assessed as retention time of ((3R,4S,5S,6R)-4-((2R,3R)-3-(((S)-3,3-dimethyloxiran-2-yl)methyl)-2-methyloxiran-2-yl)-5-methoxy-1-oxaspiro[2.5]octan-6-yl ((R)-1-amino-3-methyl-1-oxobutan-2-yl)carbamate) at 5 mM by LC/MS analysis; format: ADME, Macaca mulatta; settings: rhesus monkey, 5000 µM
Method in brief: (§2)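 Liver microsomes (pooled male/female) in 100 mM KPO4 pH 7.4 with PPI-2458 (5 mM stock), pre-incubated 5 min at 37°C, then 10 mM NADPH added; 20 min at 37°C with shaking. Time-zero and no-NADPH controls. Quenched with CH3CN; supernatant dried and redissolved in water. Analysed by LC-MS, ESI+ full scan 300–800 amu, C18 column, 10→50% B gradient.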

[5] = tested on: CYP3A5 (Homo sapiens); test: Activity of human recombinant CYP3A5 assessed as ((3R,4S,5S,6R)-5-methoxy-4-((2R,3R)-2-methyl-3-(3-methylbut-2-en-1-yl)oxiran-2-yl)-1-oxaspiro[2.5]octan-6-yl ((R)-1-amino-3-hydroxy-3-methyl-1-oxobutan-2-yl)carbamate) formation; settings: recombinant enzyme
[6] = tested on: Liver microsome; test: Metabolic stability in rat liver microsomes assessed as retention time of ((3R,4S,5S,6R)-4-((2R,3R)-3-(((R)-3,3-dimethyloxiran-2-yl)methyl)-2-methyloxiran-2-yl)-5-methoxy-1-oxaspiro[2.5]octan-6-yl ((R)-1-amino-3-methyl-1-oxobutan-2-yl)carbamate) at 5 mM by LC/MS analysis; format: ADME; settings: 5000 µM; method in brief: as §2
[7] = tested on: CYP3A4 (Homo sapiens); test: Ratio of Vmax to Km for human recombinant CYP3A4 assessed as ((3R,4S,5S,6R)-4-((2R,3R)-3-(((S)-3,3-dimethyloxiran-2-yl)methyl)-2-methyloxiran-2-yl)-5-methoxy-1-oxaspiro[2.5]octan-6-yl ((R)-1-amino-3-methyl-1-oxobutan-2-yl)carbamate) formation; settings: recombinant enzyme
[8] = target: Cytochrome P450 3A4 (Homo sapiens, UniProt P08684); test: Inhibition of CYP3A4 activity in human liver microsomes using testosterone as a substrate by LC/MS analysis; format: ADME
Sequence of Cytochrome P450 3A4 (P08684 whole entry): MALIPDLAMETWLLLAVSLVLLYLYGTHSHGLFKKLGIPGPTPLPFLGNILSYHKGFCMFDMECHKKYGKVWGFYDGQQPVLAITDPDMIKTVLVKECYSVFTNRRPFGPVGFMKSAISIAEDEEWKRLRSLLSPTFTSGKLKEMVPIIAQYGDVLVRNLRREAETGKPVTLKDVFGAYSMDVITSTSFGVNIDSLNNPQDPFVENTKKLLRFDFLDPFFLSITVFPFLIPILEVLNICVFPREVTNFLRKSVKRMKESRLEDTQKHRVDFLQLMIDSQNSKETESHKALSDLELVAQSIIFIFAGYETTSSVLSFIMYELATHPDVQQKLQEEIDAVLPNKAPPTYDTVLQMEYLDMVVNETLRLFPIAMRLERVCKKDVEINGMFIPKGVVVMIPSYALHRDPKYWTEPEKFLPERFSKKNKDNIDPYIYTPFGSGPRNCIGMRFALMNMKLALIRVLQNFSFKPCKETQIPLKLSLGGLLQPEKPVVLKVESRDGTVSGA

[9] = Cmax in non-Hodgkin lymphoma patient at 15 mg, po alternate days for 21 days; format: ADME, organism-based; parameters: dose 15 mg, route oral; settings: human, in vivo
Method in brief: (§3)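 Oral PPI-2458 given every other day to lymphoma patients. Plasma sampled pre-dose and at 15 min, 30 min, 1, 2, 3, 4, 6, 8, 24 and 48 h after the first dose. Parent and metabolites were measured by LC-MS/MS after protein precipitation, evaporation and reconstitution. CL/F was computed only for parent and summed analytes. For metabolites, t1/2 is an apparent first-phase value.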

[10] = tested on: Rattus norvegicus; test: Inhibition of MetAP2 level in Sprague-Dawley rat liver assessed as free enzyme level at 3 mg/kg, po by ELISA; format: functional, organism-based; parameters: dose 3 mg/kg; method in brief: as §1
[11] = Metabolic stability in monkey liver microsomes assessed as retention time of ((3R,4S,5S,6R)-5-methoxy-4-((2R,3R)-2-methyl-3-(3-methylbut-2-en-1-yl)oxiran-2-yl)-1-oxaspiro[2.5]octan-6-yl ((R)-1-amino-3-hydroxy-3-methyl-1-oxobutan-2-yl)carbamate) at 5 mM by LC/MS analysis; format: ADME, Macaca mulatta; settings: rhesus monkey, 5000 µM; method in brief: as §2
[12] = tested on: CYP3A4 (Homo sapiens); test: Activity of human recombinant CYP3A4 assessed as ((3R,4S,5S,6R)-4-((2R,3R)-3-((E)-4-hydroxy-3-methylbut-2-en-1-yl)-2-methyloxiran-2-yl)-5-methoxy-1-oxaspiro[2.5]octan-6-yl((R)-1-amino-3-methyl-1-oxobutan-2-yl)carbamate) formation; settings: recombinant enzyme
[13] = tested on: Liver microsome; test: Metabolic stability in human liver microsomes assessed as retention time of ((3R,4S,5S,6R)-5-methoxy-4-((2R,3R)-2-methyl-3-(3-methylbut-2-en-1-yl)oxiran-2-yl)-1-oxaspiro[2.5]octan-6-yl ((R)-1-amino-3-hydroxy-3-methyl-1-oxobutan-2-yl)carbamate) at 5 mM by LC/MS analysis; format: ADME; settings: 5000 µM; method in brief: as §2
[14] = tested on: CYP3A5 (Homo sapiens); test: Ratio of Vmax to Km for human recombinant CYP3A5 assessed as ((3R,4S,5S,6R)-4-((2R,3R)-3-((E)-4-hydroxy-3-methylbut-2-en-1-yl)-2-methyloxiran-2-yl)-5-methoxy-1-oxaspiro[2.5]octan-6-yl((R)-1-amino-3-methyl-1-oxobutan-2-yl)carbamate) formation; settings: recombinant enzyme
[15] = tested on: CYP3A4 (Homo sapiens); test: Ratio of Vmax to Km for human recombinant CYP3A4 assessed as ((3R,4S,5S,6R)-4-((2R,3R)-3-(((R)-3,3-dimethyloxiran-2-yl)methyl)-2-methyloxiran-2-yl)-5-methoxy-1-oxaspiro[2.5]octan-6-yl ((R)-1-amino-3-methyl-1-oxobutan-2-yl)carbamate) formation; settings: recombinant enzyme
[16] = tested on: Rattus norvegicus; test: Inhibition of MetAP2 level in Sprague-Dawley rat liver assessed as free enzyme level at 0.3 mg/kg, po by ELISA; format: functional, organism-based; parameters: dose 0.3 mg/kg; method in brief: as §1
[17] = Half life in non-Hodgkin lymphoma patient at 15 mg, po alternate days for 21 days; format: ADME, organism-based; settings: human, in vivo; method in brief: as §3
[18] = tested on: CYP3A5 (Homo sapiens); test: Activity of human recombinant CYP3A5 assessed as ((3R,4S,5S,6R)-4-((2R,3R)-3-(((S)-3,3-dimethyloxiran-2-yl)methyl)-2-methyloxiran-2-yl)-5-methoxy-1-oxaspiro[2.5]octan-6-yl ((R)-1-amino-3-methyl-1-oxobutan-2-yl)carbamate) formation; settings: recombinant enzyme
[19] = AUC (0 to infinity) in non-Hodgkin lymphoma patient at 15 mg, po alternate days for 21 days; format: ADME, organism-based; parameters: dose 15 mg, route oral, time infinity; settings: human, in vivo; method in brief: as §3
[20] = tested on: CYP3A5 (Homo sapiens); test: Activity of human recombinant CYP3A5 assessed as ((3R,4S,5S,6R)-4-((2R,3R)-3-((E)-4-hydroxy-3-methylbut-2-en-1-yl)-2-methyloxiran-2-yl)-5-methoxy-1-oxaspiro[2.5]octan-6-yl((R)-1-amino-3-methyl-1-oxobutan-2-yl)carbamate) formation; settings: recombinant enzyme

Retention_time [1]: 20.8 min | Drug metabolism [3]: metabolite_detected | Drug metabolism [4]: metabolite_detected | Km [5]: 17 µM | Drug metabolism [6]: metabolite_detected | Vmax/Km [7]: 0.19 µL/min | Ki [8]: 287 µM | Cmax [9]: 55 ng/mL | Drug metabolism [11]: metabolite_detected | Km [12]: 15 µM | Drug metabolism [13]: metabolite_detected | Vmax/Km [14]: 0.031 µL/min | Vmax/Km [15]: 0.16 µL/min | half-life [17]: 96 min | Km [18]: 17 µM | AUC(0-inf) [19]: 44.1 ng·h/mL | Km [20]: 26 µM
Structure (SMILES): CO[C@@H]1[C@H](OC(=O)N[C@@H](C(N)=O)C(C)C)CC[C@]2(CO2)[C@H]1[C@@]1(C)O[C@@H]1CC=C(C)C [PPI-2458]
inhibition [2]: Active | inhibition [10]: Active | inhibition [16]: Active
